Experimental data pooled from the literature.
Lines come from different studies, so protocols differ.
Cell line: DU-145
Read-out: cell growth or viability

`CC(=O)O[C@H]1C(=O)[C@@]2(C)[C@H]([C@H](OC(=O)c3ccccc3)[C@]3(O)C[C@H](OC(=O)[C@H](O)[C@@H](NC(=O)c4ccccc4)c4ccccc4)C(C)=C1C3(C)C)[C@]1(OC(C)=O)CO[C@@H]1C[C@@H]2O` has a GI50 of 0.004 µM (WST-1; 96 h).
For `COc1ccc(C(=O)/C=C/c2ccccc2Br)cc1S(N)(=O)=O`, the GI50 was 3.3 µM (SRB; 48 h).
`COc1cc2c(cc1O)CCN(Cc1ccc(OC)c(OC)c1OC)C2` gave a GI50 of greater than 100 µM (WST-1; 96 h).
The GI50 of `CCOc1c(OC)cc(CN2CCc3cc(O)c(OC)cc3C2)cc1OC` is reported as 0.3 µM (WST-1; 96 h).
For `COc1cccc(C(=O)N2CCc3cc(O)c(OC)cc3C2)c1`, the GI50 was 31.3 µM (WST-1; 96 h).
`COc1ccc(-c2ccc(-c3ccc(C(=N)N)nc3)s2)cc1` gave a GI50 of 1.77 µM.
With `COc1ccc(C(=O)/C=C/c2c(F)cccc2Cl)cc1S(N)(=O)=O` the GI50 was 3.3 µM (SRB; 48 h).
`Cc1cc(C)n(C(=S)[S][Au][PH](CCCCCC[PH]([Au][S]C(=S)n2nc(C)cc2C)(c2ccccc2)c2ccccc2)(c2ccccc2)c2ccccc2)n1` gave a GI50 of 0.633 µM.
`CCc1cc(CN2CCc3cc(O)c(OC)cc3C2)cc(CC)c1CC` gave a GI50 of 63 µM (WST-1; 96 h).
`COc1ccc(C(=O)/C=C/c2cccc3ccccc23)cc1S(N)(=O)=O` gave a GI50 of 2.8 µM (SRB; 48 h).
`CCOc1cc(CN2CCc3cc(O)c(OC)cc3C2)cc(OCC)c1OCC` has a GI50 of greater than 100 µM (WST-1; 96 h).
For `COc1cc2c(cc1O)CCN(Cc1cc(OC)c(OC)c(OC)c1)C2`, the GI50 was 0.65 µM (WST-1; 96 h).
The GI50 of `COc1ccccc1/C=C/C(=O)c1ccc(OC)c(S(N)(=O)=O)c1` is reported as 3.2 µM (SRB; 48 h).
The GI50 of `COc1cc2c(cc1O)CCN(C(=O)c1cc(OC)c(OC)c(OC)c1)C2` is reported as 0.921 µM (WST-1; 96 h).
The GI50 of `COc1ccc(C(=O)/C=C/c2cccc(Cl)c2)cc1S(N)(=O)=O` is reported as 3.6 µM (SRB; 48 h).
`COc1cc2c(cc1OS(N)(=O)=O)CCN(Cc1cccc(C(C)=O)c1)C2` has a GI50 of 1.85 µM (WST-1; 96 h).
`COc1cc(-c2ccc(-c3ccc(C(=N)N)nc3)s2)cc(OC)c1OC` gave a GI50 of 3.45 µM.
`CCOc1cc(CN2CCc3cc(OS(N)(=O)=O)c(OC)cc3C2)cc(OCC)c1OCC` has a GI50 of 8.5 µM (WST-1; 96 h).
`COc1cc2c(cc1O)CCN(Cc1cccc(OC)c1OC)C2` has a GI50 of greater than 100 µM (WST-1; 96 h).
